TNF necrop inh – inhibitors of TNF-alpha triggered necroptosis, primary screen, cell-based, Jurkat FADD-/-, single concentration. Jurkat FADD-/- TNF necroptosis rescue, ATP luminescence, 24 h; 0 = TNF only, 100 = no-TNF cells. 0.068% of 220,000 active. activation (protection from cell death), % at 10 µM;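 active = activation, meaning protection from cell death, of at least 50% relative to plate controls; inactive = activation below 50%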;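 note: necroptosis triggered by 40 ng/mL TNF-alpha added together with compound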
S1P4 agonist – S1P4 receptor agonists, primary screen, cell-based. 0.35% of 220,000 active. Sphingosine 1-phosphate receptor 4 (Homo sapiens), O95977. AID 1509, 2009. activation, % at 4.98 µM. S1P4-expressing cell line, agonist reporter assay; in the data active = activation above about 11%
Target sequence (O95977 whole entry, looked up): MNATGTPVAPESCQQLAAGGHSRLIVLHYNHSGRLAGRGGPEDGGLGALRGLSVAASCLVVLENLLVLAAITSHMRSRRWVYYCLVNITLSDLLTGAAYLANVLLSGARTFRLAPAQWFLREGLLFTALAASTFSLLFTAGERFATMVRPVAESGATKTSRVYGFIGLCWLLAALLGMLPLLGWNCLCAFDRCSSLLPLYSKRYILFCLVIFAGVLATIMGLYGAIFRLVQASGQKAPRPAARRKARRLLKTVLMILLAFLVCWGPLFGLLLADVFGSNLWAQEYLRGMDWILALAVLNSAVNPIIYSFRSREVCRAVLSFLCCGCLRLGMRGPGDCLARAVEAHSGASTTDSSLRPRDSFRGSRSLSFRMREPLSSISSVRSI
L929 necroptosis – inhibitors of zVAD-triggered necroptosis, primary screen, L929 cells | L929 zVAD necroptosis rescue, ATP luminescence, 24 h; with zVAD 60 µM | viability rescue, % at 10 µM | 0.38% of 220,000 active | AID 1377, 2008;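 active = activation, scaled between plate controls, above about 75%, limit read from the data; inactive = activation under that limit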
S1P4 antagonist – S1P4 receptor antagonists, primary screen, cell-based | S1P4-expressing cells, antagonist mode, reporter read-out | inhibition, % at 4.98 µM | 0.26% of 220,000 active | AID 1510, 2009; in the data active = inhibition above about 29%
TbHK1 inh – Trypanosoma brucei hexokinase 1 inhibitors, primary screen, biochemical, G6PDH-coupled NADH absorbance, MLSCN library; recombinant TbHK1, G6PDH-coupled NADH A340; inhibition, % at 10 µM; 0.11% of 220,000 active; AID 1430, 2008;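 active = inhibition of 50% or more in the single-dose primary screen; inactive = inhibition below 50%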
Dynein transport – inhibitors of GR-EGFP nuclear translocation, primary screen, dynein cargo transport inhibitor project, imaging, high-content, 3617.4 mouse cells; 0.47% of 220,000 active; z-score, hits read low; test concentration mostly 20 µM; stimulated with dexamethasone, 1 µM; stronger effect = lower value; AID 1381, 2008;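 active = plate z-score of nuclear minus cytoplasmic receptor signal below a set negative limit, without overly bright fluorescence or cell loss, cut at about -3.5 in these data, passing the limit was not always enough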;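 note: z-score of nuclear minus cytoplasmic ring GR-EGFP intensity difference per well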
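Buffer or medium: tetracycline-free induction medium containing charcoal-stripped FBS / Reagent: dexamethasone agonist, 1.0 µM final, for 30 min / Technique: automated 10x imaging of fixed Hoechst-stained cells / Times: induction 48 h, compound 1 h, agonist 30 min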
S1P4 ag conf – S1P4 receptor agonists, retest, confirmation, cell-based, high throughput; shares compounds with S1P4 agonist; activation, % at 4.98 µM; S1P4 agonist cell-based reporter assay; AID 1523, 2009; 7% of 740 active; in the data active = activation above about 12%
S1P1 agonist – S1P1 receptor agonists, human, counter-screen for S1P4 agonist project, cell-based. shares compounds with S1P4 agonist. S1P1 agonist cell-based assay, activation. activation, % at 4.98 µM. 4% of 740 active. AID 1563, 2009; in the data active = activation above about 21%
Hits are given with their value; 0 = inactive; - = not tested or not shown. Rows were chosen to be rich in hits. Some 1.5% of all compounds tested hit in one or more screens of this group.

SMILES	TNF necrop inh	S1P4 agonist	L929 necroptosis	S1P4 antagonist	TbHK1 inh	Dynein transport	S1P4 ag conf	S1P1 agonist
Cc1ccc(NC(=O)/C=C\C(=O)NCC(=O)O)cc1	0	0	0	0	0	0	-	-
Cc1cc(C)c2sc(NNC(=O)C3COc4ccccc4O3)nc2c1 (configuration not stated)	0	21	-	0	0	0	0	0
Cc1cc(C)cc(OC(=O)CCN2C(=O)c3ccccc3C2=O)c1	0	0	0	0	0	0	-	-
CCOC(=O)/C=c1\s/c(=C(\C#N)C(=O)OCC)n(-c2ccccc2)c1=O	0	160	0	0	0	0	0	0
COc1ccc(-c2n(Cc3ccccc3)c3ccccc3[n+]2Cc2ccccc2)cc1	0	0	0	0	0	0	-	-
O=S(=O)(NC1CCCCC1Nc1ccccc1)c1ccccc1 (configuration not stated)	0	15.5	0	0	0	0	0	0
CCc1c(C)nc(SCC(=O)N2CCCCC2C)[nH]c1=O (configuration not stated)	0	0	0	0	0	0	-	-
O=C(O)Cn1c(SCCOc2ccccc2)nc2ccccc21	0	59.4	0	0	0	0	0	0
COCCN(C(=O)CCc1ccccc1OC)c1nnc(-c2cccnc2)s1	0	0	0	0	0	0	-	-
CCCc1nn(C)c(C(N)=O)c1[N+](=O)[O-]	0	11.9	0	0	0	0	0	0
CCCOc1ccc(/C=N/NC(=O)C(=O)Nc2ccccn2)cc1	0	0	0	0	0	0	-	-
C/C(=N\N1CCN(Cc2ccc(Cl)cc2)CC1)c1ccc(F)cc1	0	74.7	0	0	0	0	0	0
O=[N+]([O-])c1cc2c(cc1C=Nc1ccccc1)OCO2	0	0	0	0	0	0	-	-
Oc1cccc(/C=N/Nc2cc(N3CCOCC3)nc(N3CCOCC3)n2)c1	0	13.2	0	0	0	0	0	0
CCCCNC(=O)Cc1ccc(Br)cc1	0	13	0	0	0	0	0	0
CCOc1ccccc1-n1c(SCC(=O)Nc2nccs2)nnc1-c1ccoc1C	0	19	0	0	0	0	0	0
Cc1cc(=O)oc2cc(OC(=O)c3ccco3)ccc12	0	0	0	0	0	0	-	-
Cn1cc(C(F)(F)F)nc1-c1ccc(OCC(O)CNCCOc2ccc(O)c(C(N)=O)c2)cc1 (configuration not stated)	0	-	0	-	0	0	-	-
NC(=O)C1(C(N)=O)OC1c1ccccc1 (configuration not stated)	0	0	0	0	0	0	-	-
Cc1cc(C)nc(SCc2nnc(SCC(=O)O)n2-c2ccccc2)n1	0	14	0	0	0	0	0	0
CSCCC(NS(=O)(=O)c1ccc(Br)cc1)C(=O)OCC(=O)NC1CC1 (configuration not stated)	0	0	0	0	0	0	-	-
CCCNc1ccc(C(=O)OCC)cc1[N+](=O)[O-]	0	33.6	0	0	0	0	0	0
COC(=O)[C@@H]1C[C@H]2CC[C@H](O)C[C@H]2N1Cc1ccc(-c2ccccc2)cc1	0	-	0	-	0	0	-	-
Cc1ccc(OCCOc2ccc(Cl)cc2Cl)c([N+](=O)[O-])n1	0	102.3	0	0	0	0	79.6	0
Cc1ccc(CCC(=O)Nc2ccccc2F)s1	0	185.3	0	0	0	0	0	0
SMILES	TNF necrop inh	S1P4 agonist	L929 necroptosis	S1P4 antagonist	TbHK1 inh	Dynein transport	S1P4 ag conf	S1P1 agonist
CCCCOc1ccccc1C1C(C(=O)OC)=CN(CC)C=C1C(=O)OC	0	12	0	0	0	0	0	0
O=S(=O)(/C=C/c1ccccc1)Oc1ccccc1	0	0	0	0	0	0	-	-
C=CCN1C(=O)CS/C1=N\S(=O)(=O)c1ccc(Cl)cc1	0	11	0	0	0	0	0	0
CCCOc1ccccc1C1C(C(=O)OC)=CN(C(C)C)C=C1C(=O)OC	0	18	0	0	0	0	0	0
Cc1oc2cc(OC(=O)c3ccco3)ccc2c(=O)c1-c1nc2ccccc2n1C	0	11.9	-	0	0	0	0	0
COc1ccc(Cl)cc1C(=O)Nn1cnc2ccccc2c1=O	0	137.0	0	0	0	0	0	0
Cc1c(N/C(=N/S(=O)(=O)c2ccc(F)cc2)c2ccccc2)c(=O)n(-c2ccccc2)n1C	0	13.8	0	0	0	0	0	0
CCOc1ccc(C(CC(=O)O)NC(=O)COc2ccccc2)cc1OC (configuration not stated)	0	43.8	0	0	0	0	0	0
O=C(CCCN1C(=O)c2ccccc2C1=O)Nc1nnc(C2CC2)s1	0	0	0	0	0	0	-	-
NC(=S)N/N=C/c1coc2ccc(O)cc2c1=O	0	0	0	0	0	0	-	-
C(=C\c1ccccc1)/C=N/Nc1nc2ccccc2s1	0	0	0	0	0	0	-	-
CC(/C=N/N1CCN(c2ccccn2)CC1)=C\c1ccccc1	0	11	0	0	0	0	0	0
CCC1(c2ccc(F)cc2)NC(=O)N(CC(=O)Nc2ccc(S(N)(=O)=O)cc2)C1=O (configuration not stated)	0	0	0	0	0	0	-	-
Cc1c(NC(=O)c2cc(-n3cnnc3)ccc2Cl)cccc1-c1nc2ccccc2s1	0	0	0	0	0	0	-	-
Cc1cc(NC(=O)c2cc3cccc([N+](=O)[O-])c3[nH]2)ccc1F	0	0	0	0	0	0	-	-
CCC/C=N/Nc1nc2ccccc2s1	0	64.3	0	0	0	0	0	0
CN1/C(=C\C(=O)c2cccnc2)C(C)(C)c2ccccc21	0	0	0	0	0	0	-	-
OCc1cc(-c2ccc(Cl)c(Cl)c2)on1	0	0	0	0	0	0	-	-
